Data on 7 compounds can be found in ChEMBL document CHEMBL4145675, “2-Phenylquinoline S. aureus NorA Efflux Pump Inhibitors: Evaluation of the Importance of Methoxy Group Introduction” (J Med Chem, 2018).

The structures appear in SMILES notation. Values after ≈ are worked out from the molar mass of the structure shown. Active and inactive are the calls of the source. The rule behind the calls is not given here.

One series deals with Staphylococcus aureus. The series is described as follows: Antimicrobial activity against Staphylococcus aureus SA-1199B expressing wild type norA and co-expressing GrlA A116E mutant by microdilution method. Format: organism-based. Conditions: in vivo. A digest of the protocol:
(§1)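 CLSI broth microdilution MIC of the compound alone. Strains: SA-K1902 (norA deleted), SA-K2378 (SA-K1902 carrying norA plus its promoter on multicopy plasmid pCU1), SA-1199B (norA overexpressing, GrlA A116E).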
(In general: Broth dilution looks for growth in wells or tubes with falling amounts of substance.)
In turn, `CCCOc1ccc(-c2cc(OCCN3CCNCC3)c3cc(OC)ccc3n2)cc1` returned an MIC of 29.6 µM (≈ 12.5 µg/mL).

In the case of `CCCOc1ccc(-c2cc(OCCN(CC)CC)c3c(OC)cc(OC)cc3n2)cc1`, the MIC was more than 228 µM.

For `CCCOc1ccc(-c2cc(OCCN3CCN(Cc4ccccc4)CC3)c3ccc(OC)cc3n2)cc1`, the MIC was more than 195 µM.

Compound `CCCOc1ccc(-c2cc(OCCN3CCNCC3)c3cccc(OC)c3n2)cc1` registered an MIC of more than 237 µM.

`CCCOc1ccc(-c2cc(OCCN3CCCCC3)c3cccc(OC)c3n2)cc1` had an MIC of 238 µM (≈ 100 µg/mL).

In turn, `CCCOc1ccc(-c2cc(OCCCN(C)C)c3ccc(OC)cc3n2)cc1` showed an MIC of 232 µM (≈ 91.5 µg/mL).

Compound `CCCOc1ccc(-c2cc(OCCN(CC)CC)c3cc(OC)c(OC)cc3n2)cc1` gave an MIC of more than 228 µM.

A further series relates to Staphylococcus aureus. As to the kind of experiment: Antimicrobial activity against NorA deficient Staphylococcus aureus SA-K1902 by microdilution method. Format: organism-based. Particulars: in vivo. Summed up:
as §1
Compound `CCCOc1ccc(-c2cc(OCCN(CC)CC)c3c(OC)cc(OC)cc3n2)cc1` displayed an MIC of 25 µg/mL (≈ 57 µM).

The target of another series is T1, Quinolone resistance protein NorA (Staphylococcus aureus) (UniProt P0A0J7).
T1 sequence (whole entry): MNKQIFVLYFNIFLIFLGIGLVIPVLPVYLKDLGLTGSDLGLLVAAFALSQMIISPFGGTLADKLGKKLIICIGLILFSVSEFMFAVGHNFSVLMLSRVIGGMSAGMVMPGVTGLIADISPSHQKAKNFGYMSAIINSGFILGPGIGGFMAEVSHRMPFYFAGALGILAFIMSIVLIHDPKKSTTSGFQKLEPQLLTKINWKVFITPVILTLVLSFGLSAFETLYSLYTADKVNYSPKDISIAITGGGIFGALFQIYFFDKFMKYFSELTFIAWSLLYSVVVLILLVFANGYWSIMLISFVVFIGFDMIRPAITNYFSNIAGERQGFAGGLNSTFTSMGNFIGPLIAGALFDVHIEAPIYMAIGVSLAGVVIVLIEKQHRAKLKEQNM
The series is described as follows: Inhibition of NorA in Staphylococcus aureus SA-1199B expressing GrlA A116E mutant assessed as minimal potentiating drug concentration causing 8 fold reduction in ciprofloxacin MIC by microdilution method based Checkerboard assay.
Details: not given
As to `CCCOc1ccc(-c2cc(OCCN(CC)CC)c3c(OC)cc(OC)cc3n2)cc1`, the Activity turned out to be 1.56 µg/mL.

For `CCCOc1ccc(-c2cc(OCCN3CCN(Cc4ccccc4)CC3)c3ccc(OC)cc3n2)cc1`, the Activity was more than 100 µg/mL.

For the compound `CCCOc1ccc(-c2cc(OCCN3CCNCC3)c3cccc(OC)c3n2)cc1`, the Activity came out at 25 µg/mL.

With `CCCOc1ccc(-c2cc(OCCCN(C)C)c3ccc(OC)cc3n2)cc1`, the Activity came to 6.25 µg/mL.

On to `CCCOc1ccc(-c2cc(OCCN(CC)CC)c3cc(OC)c(OC)cc3n2)cc1`, for which the Activity was found to be 50 µg/mL.

Another series relates to Staphylococcus aureus. As to the kind of experiment: Synergistic potentiation of ciprofloxacin-induced antimicrobial activity against Staphylococcus aureus SA-1199 at 0.78 to 100 ug/ml by microdilution method based Checkerboard assay. It is filed as functional, organism-based.
Details: not given
With `CCCOc1ccc(-c2cc(OCCN(CC)CC)c3c(OC)cc(OC)cc3n2)cc1`, the inhibition result was “Active”.

On to `CCCOc1ccc(-c2cc(OCCN3CCN(Cc4ccccc4)CC3)c3ccc(OC)cc3n2)cc1`, for which the inhibition result was “Active”.

With `CCCOc1ccc(-c2cc(OCCN3CCNCC3)c3cccc(OC)c3n2)cc1`, the inhibition result was “Active”.

Take `CCCOc1ccc(-c2cc(OCCCN(C)C)c3ccc(OC)cc3n2)cc1`: the inhibition result was “Active”.

For the compound `CCCOc1ccc(-c2cc(OCCN(CC)CC)c3cc(OC)c(OC)cc3n2)cc1`, the inhibition entry was “Active”.

The target of another series is T1, Quinolone resistance protein NorA (Staphylococcus aureus). The series is described as follows: Inhibition of NorA in Staphylococcus aureus SA-1199B expressing GrlA A116E mutant assessed as reduction in EtBr efflux at 50 uM incubated for 5 mins by fluorescence based assay.
Details: not given
Summed up: (§2)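 Cells were grown overnight in cation-supplemented Mueller-Hinton broth at 35 °C and subcultured to OD600 0.7–0.8. They were loaded at OD600 0.8 with 25 µM EtBr plus 100 µM CCCP (final) for 20 min at room temperature. Cells were then resuspended in fresh broth with or without compound, 50 µM for the single-point screen or a concentration series for IC50. Fluorescence (ex 485/em 645 nm) was read for 5 min. Inhibition was calculated from the fluorescence decrease versus untreated cells. Biological triplicate, each run twice.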
On to `CCCOc1ccc(-c2cc(OCCN3CCNCC3)c3cc(OC)ccc3n2)cc1`, for which the inhibition was found to be 84.4%.

Regarding `CCCOc1ccc(-c2cc(OCCN(CC)CC)c3c(OC)cc(OC)cc3n2)cc1`, the inhibition is 93.1%.

As to `CCCOc1ccc(-c2cc(OCCN3CCN(Cc4ccccc4)CC3)c3ccc(OC)cc3n2)cc1`, the inhibition came to 92.1%.

For the compound `CCCOc1ccc(-c2cc(OCCN3CCNCC3)c3cccc(OC)c3n2)cc1`, the inhibition is 100%.

For `CCCOc1ccc(-c2cc(OCCN3CCCCC3)c3cccc(OC)c3n2)cc1`, the inhibition came out at 88.7%.

As for `CCCOc1ccc(-c2cc(OCCCN(C)C)c3ccc(OC)cc3n2)cc1`, the inhibition worked out at 100%.

As to `CCCOc1ccc(-c2cc(OCCN(CC)CC)c3cc(OC)c(OC)cc3n2)cc1`, the inhibition was 95.4%.

For the next series, the system named is Staphylococcus aureus. As to the kind of experiment: Antimicrobial activity against Staphylococcus aureus SA-1199B expressing wild type norA by microdilution method. Format: organism-based. Particulars: in vivo. Summed up: (§3)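 Broth microdilution MIC per CLSI guidelines. ATCC 25923 is norA wild-type. SA-1199B overexpresses norA and carries an A116E GrlA substitution.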
`CCCOc1ccc(-c2cc(OCCN(CC)CC)c3c(OC)cc(OC)cc3n2)cc1` gave an MIC of more than 100 µg/mL.

Compound `CCCOc1ccc(-c2cc(OCCN3CCN(Cc4ccccc4)CC3)c3ccc(OC)cc3n2)cc1` showed an MIC of more than 100 µg/mL.

In the case of `CCCOc1ccc(-c2cc(OCCN3CCNCC3)c3cccc(OC)c3n2)cc1`, the MIC is more than 100 µg/mL.

As for `CCCOc1ccc(-c2cc(OCCCN(C)C)c3ccc(OC)cc3n2)cc1`, the MIC was determined as 100 µg/mL (≈ 253 µM).

On to `CCCOc1ccc(-c2cc(OCCN(CC)CC)c3cc(OC)c(OC)cc3n2)cc1`, for which the MIC was more than 100 µg/mL.

For another series, the system named is Staphylococcus aureus. The series is described as follows: Synergistic potentiation of ciprofloxacin-induced antimicrobial activity against wild type Staphylococcus aureus ATCC 25923 at 0.78 to 100 ug/ml by microdilution method based Checkerboard assay.
Details: not given
Format: functional, organism-based.
Consider `CCCOc1ccc(-c2cc(OCCN(CC)CC)c3c(OC)cc(OC)cc3n2)cc1`, for which the “synergistic potentiation of ciprofloxacin activity” value (from here on “synergistic potentiation”) is “Active”.

`CCCOc1ccc(-c2cc(OCCN3CCN(Cc4ccccc4)CC3)c3ccc(OC)cc3n2)cc1`: the “synergistic potentiation” value is “Active”.

Consider `CCCOc1ccc(-c2cc(OCCN3CCNCC3)c3cccc(OC)c3n2)cc1`, for which the “synergistic potentiation” value is “Active”.

Consider `CCCOc1ccc(-c2cc(OCCCN(C)C)c3ccc(OC)cc3n2)cc1`, for which the “synergistic potentiation” value is “Active”.

In the case of `CCCOc1ccc(-c2cc(OCCN(CC)CC)c3cc(OC)c(OC)cc3n2)cc1`, the “synergistic potentiation” value is “Active”.

The next series has as its target T1, Quinolone resistance protein NorA (Staphylococcus aureus). As to the kind of experiment: Inhibition of NorA in Staphylococcus aureus SA-1199B expressing GrlA A116E mutant assessed as synergistic potentiation of ciprofloxacin-induced antimicrobial activity at 0.78 to 100 ug/ml by microdilution method based Checkerboard assay.
Details: not given
As to `CCCOc1ccc(-c2cc(OCCN(CC)CC)c3c(OC)cc(OC)cc3n2)cc1`, the inhibition entry was “Active”.

As to `CCCOc1ccc(-c2cc(OCCN3CCN(Cc4ccccc4)CC3)c3ccc(OC)cc3n2)cc1`, the inhibition result is “Active”.

On to `CCCOc1ccc(-c2cc(OCCN3CCNCC3)c3cccc(OC)c3n2)cc1`, for which the inhibition result was “Active”.

Turning to `CCCOc1ccc(-c2cc(OCCCN(C)C)c3ccc(OC)cc3n2)cc1`, the inhibition entry was “Active”.

On to `CCCOc1ccc(-c2cc(OCCN(CC)CC)c3cc(OC)c(OC)cc3n2)cc1`, for which the inhibition entry was “Active”.

A further series relates to Staphylococcus aureus. The series is described as follows: Antimicrobial activity against Staphylococcus aureus ATCC 25923 by microdilution method. Format: organism-based. Conditions: in vivo. Summed up:
as §3
Take `CCCOc1ccc(-c2cc(OCCN(CC)CC)c3c(OC)cc(OC)cc3n2)cc1`: the MIC stood at 100 µg/mL (≈ 228 µM).

`CCCOc1ccc(-c2cc(OCCN3CCN(Cc4ccccc4)CC3)c3ccc(OC)cc3n2)cc1` had an MIC of more than 100 µg/mL.

`CCCOc1ccc(-c2cc(OCCN3CCNCC3)c3cccc(OC)c3n2)cc1` had an MIC of more than 100 µg/mL.

Compound `CCCOc1ccc(-c2cc(OCCCN(C)C)c3ccc(OC)cc3n2)cc1` gave an MIC of 100 µg/mL (≈ 253 µM).

Consider `CCCOc1ccc(-c2cc(OCCN(CC)CC)c3cc(OC)c(OC)cc3n2)cc1`, for which the MIC was determined as 100 µg/mL (≈ 228 µM).

The target of a further series is Quinolone resistance protein NorA (Staphylococcus aureus, UniProt P0A0J7, A116E). As to the kind of experiment: Inhibition of NorA in Staphylococcus aureus SA-1199B expressing GrlA A116E mutant assessed as reduction in EtBr efflux incubated for 5 mins by fluorescence based assay.
Details: not given
A digest of the protocol:
as §2
Consider `CCCOc1ccc(-c2cc(OCCN3CCNCC3)c3cc(OC)ccc3n2)cc1`, for which the IC50 was determined as 15.6 µM.

On to `CCCOc1ccc(-c2cc(OCCN(CC)CC)c3c(OC)cc(OC)cc3n2)cc1`, for which the IC50 came to 2.8 µM.

As to `CCCOc1ccc(-c2cc(OCCN3CCN(Cc4ccccc4)CC3)c3ccc(OC)cc3n2)cc1`, the IC50 was determined as 7.3 µM.

`CCCOc1ccc(-c2cc(OCCN3CCNCC3)c3cccc(OC)c3n2)cc1`: the IC50 worked out at 9.9 µM.

For `CCCOc1ccc(-c2cc(OCCN3CCCCC3)c3cccc(OC)c3n2)cc1`, the IC50 worked out at 11.9 µM.

`CCCOc1ccc(-c2cc(OCCCN(C)C)c3ccc(OC)cc3n2)cc1`: the IC50 was found to be 4.3 µM.

On to `CCCOc1ccc(-c2cc(OCCN(CC)CC)c3cc(OC)c(OC)cc3n2)cc1`, for which the concentration for half-maximal inhibition (IC50) turned out to be 4.1 µM.

What is called inhibition is the change of the read-out against control, counted positive when it falls. A word on the IC50: it is the point on the concentration scale where inhibition reaches its midpoint.
